Screening data: PubChem BioAssay, The Scripps Research Institute Molecular Screening Center
Hits are enriched below; roughly 2.7% of the tested compounds scored in any of these assays.
ASAP1 inh = inhibitors of human ASAP1 ArfGAP activity, primary screen, biochemical, fluorescence polarization; Arf-GAP with SH3 domain, ANK repeat and PH domain-containing protein 1 (Homo sapiens), …; ASAP1-stimulated ARF1 GTP hydrolysis, GDP FP detection; inhibition, % at 16.5 µM; 0.19% of 360,000 active; in the data active = inhibition above about 25%;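 also: 0% = vehicle with enzyme and substrate and 100% = no enzyme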
PAFAH1B2 inh = PAFAH1B2 enzyme inhibitors, primary screen, biochemical, fluorescence polarization, human; inhibition, % at 3.39 µM; AID 492953, 2010; recombinant PAFAH1B2, FP-rhodamine activity probe; Platelet-activating factor acetylhydrolase IB subunit alpha2 (Homo sapiens), P68402; 1.2% of 340,000 active;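 active = inhibition above the mean of all tested compounds plus 3 SD, cut at about 24% in these data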;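 also: 0% = enzyme with DMSO and 100% = wells lacking PAFAH1B2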
pPAFAH inh = pPAFAH enzyme inhibitors, primary screen, biochemical, fluorescence polarization, human; inhibition, % at 3.39 µM; 1.5% of 330,000 active; recombinant pPAFAH, FP-rhodamine probe fluorescence polarization;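 active = inhibition above the mean inhibition across the screen plus 3 SD, cut at about 25% in these data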;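 also: inhibitors block binding of the rhodamine activity-based probe so polarization drops; 0% = enzyme with DMSO and 100% = wells lacking pPAFAH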
ARFGAP1 inh = inhibitors of rat ARFGAP1 GAP activity, primary screen, biochemical, fluorescence polarization, GDP tracer; 0.26% of 360,000 active; Arfgap1-stimulated ARF1 GTP hydrolysis, GDP FP detection; ADP-ribosylation factor GTPase-activating protein 1 (Rattus norvegicus), Q62848; inhibition, % at 16.5 µM;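 active = inhibition above a per-plate limit, mean inhibition of low control wells plus 3 SD, cut at about 25% in these data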;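 also: 0% = DMSO wells with enzyme and 100% = wells lacking Arfgap1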
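System: truncated rat Arfgap1 GAP domain / Benchmarks: high control wells lacking Arfgap1, low control full reaction with DMSO / Times: compound-enzyme preincubation 20 min, reaction 120 min, detection 60 min, 25 °C / Repeats: one replicate per compound / Also added: human ARF1(Δ1-17)-GTP substrate / Measured by: Tracer-displacement fluorescence polarization with EDTA stop, 620/688 nm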
PAFAH1B3 FP inh = PAFAH1B3 enzyme inhibitors, primary screen, biochemical, fluorescence polarization, human; recombinant PAFAH1B3, FP-rhodamine probe; inhibition, % at 3.39 µM; 0.28% of 340,000 active; AID 492972, 2010;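 active = inhibition above the screen-wide average of all tested compounds plus 3 SD, cut at about 25% in these data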;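 also: 0% = enzyme with DMSO only and 100% = wells lacking PAFAH1B3 protein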
Target sequence (Q15102 whole entry, looked up): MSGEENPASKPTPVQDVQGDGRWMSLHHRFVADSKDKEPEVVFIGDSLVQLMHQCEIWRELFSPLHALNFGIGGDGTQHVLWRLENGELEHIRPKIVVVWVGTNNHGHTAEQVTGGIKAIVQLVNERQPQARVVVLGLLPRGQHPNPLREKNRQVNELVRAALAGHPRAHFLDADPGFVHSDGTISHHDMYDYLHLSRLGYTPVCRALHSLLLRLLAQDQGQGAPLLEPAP
PAFAH2 FP inh = PAFAH2 enzyme inhibitors, primary screen, biochemical, fluorescence polarization, human; Platelet-activating factor acetylhydrolase 2, cytoplasmic (Homo sapiens), Q99487; recombinant PAFAH2, FP-rhodamine activity probe; inhibition, % at 3.39 µM; 0.99% of 340,000 active; AID 492956, 2010;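 active = inhibition above the mean over all tested compounds plus 3 SD, cut at about 30% in these data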;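 also: inhibitors block probe labeling of enzyme so polarization drops; 0% = enzyme with DMSO and 100% = wells lacking PAFAH2 protein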
PAFAH1B3 conf FP = PAFAH1B3 enzyme inhibitors, confirmation, biochemical, fluorescence polarization, human; shares compounds with PAFAH1B3 FP inh; recombinant PAFAH1B3, FP-Rh activity-based probe; inhibition, % at 3.39 µM; 30% of 390 active; AID 493032, 2011;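 active = average inhibition over triplicate runs above the hit cutoff set in the earlier primary screen, cut at about 25% in these data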;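 also: 0% = enzyme with DMSO and 100% = wells lacking PAFAH1B3 protein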
ASAP1 GAP conf = ASAP1 GAP activity inhibitors, confirmation, biochemical, fluorescence polarization, human, triplicate. 37% of 620 active. ASAP1-stimulated Arf1 GTPase, GDP fluorescence polarization. shares compounds with ASAP1 inh. inhibition, % at 16.5 µM;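 active = mean inhibition over triplicates exceeds the hit threshold derived for the earlier primary screening run, cut at about 25% in these data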
ARFGAP1 inh conf = ARFGAP1 inhibitor hit confirmation, biochemical, fluorescence polarization, triplicate; shares compounds with ARFGAP1 inh; ARFGAP1-stimulated ARF1 GTP hydrolysis, GDP tracer FP; inhibition, % at 16.5 µM; 30% of 890 active; AID 651608, 2012;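 active = average inhibition over triplicates above the hit cutoff set in the earlier primary screen, cut at about 25% in these data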;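 also: 0% = Arfgap1 plus ARF1-GTP with DMSO and 100% = wells lacking Arfgap1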
Target sequence (Q62848 whole entry, looked up): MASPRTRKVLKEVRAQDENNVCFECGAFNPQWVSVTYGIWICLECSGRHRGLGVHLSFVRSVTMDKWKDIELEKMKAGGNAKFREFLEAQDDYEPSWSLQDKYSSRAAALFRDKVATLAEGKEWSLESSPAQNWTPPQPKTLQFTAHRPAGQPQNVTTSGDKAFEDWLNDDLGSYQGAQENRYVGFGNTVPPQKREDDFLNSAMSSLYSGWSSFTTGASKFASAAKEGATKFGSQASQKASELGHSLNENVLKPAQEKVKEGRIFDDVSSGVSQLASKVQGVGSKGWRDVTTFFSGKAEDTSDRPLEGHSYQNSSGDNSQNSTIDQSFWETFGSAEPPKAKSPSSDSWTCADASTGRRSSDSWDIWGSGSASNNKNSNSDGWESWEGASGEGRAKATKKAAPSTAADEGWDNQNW
The depositor's hits bear a star; nt = not tested or not shown; ! = a repeat was not active.

SMILES	ASAP1 inh	PAFAH1B2 inh	pPAFAH inh	ARFGAP1 inh	PAFAH1B3 FP inh	PAFAH2 FP inh	PAFAH1B3 conf FP	ASAP1 GAP conf	others
CCc1cc2c(nc1CC)CCCN2Cc1ccccc1C(F)(F)F	4	nt	nt	1	nt	nt	nt	nt
CC(CC(=O)Nc1ccc2c(c1)OCO2)c1ccccc1 (stereo not drawn)	4	2	8	-6	9	5	nt	nt
C=CCc1cccc(/C=N/NC(=O)CNc2cccc3ccccc23)c1O	-3	9	16	2	26*	-30	17	nt
C[n+]1c2cc(N)ccc2cc2ccc(N)cc21	20	13	nt	25*!	33*	18	28*!	nt	ARFGAP1 inh conf=3
COc1cc2c(cc1OC)CN(CCC(=O)c1ccc(Br)cc1)CC2	-1	15	4	4	33*	-3	28*	nt
Cn1c(SCC(=O)NC2CCCc3ccccc32)nnc1C1CC1 (stereo not drawn)	-12	2	nt	3	3	-1	nt	nt
CC1=C(C(=O)N(C)C)CC(CC(=O)NCc2ccco2)C(=O)N1Cc1ccccc1 (stereo not drawn)	4	nt	nt	3	nt	nt	nt	nt
Cc1ccc(SC2=C(Sc3ccc(C)cc3)C(=O)c3ccccc3C2=O)cc1	-8	21	8	-13	38*	16	35*	nt
CCCNC(=O)c1ccc2c(=O)c(O)c(-c3ccc(C)cc3)[nH]c2c1	12	10	15	6	27*	-20	6	nt
O=C1C(N2CCOCC2)=C(n2nnc3ccccc32)C(=O)c2ccccc21	44*	22	7	31*	51*	9	34*	10	ARFGAP1 inh conf=3
COCc1[nH]nc2c1C(c1ccc3c(c1)OCO3)N(Cc1ccccc1)C2=O (stereo not drawn)	-10	nt	nt	-1	nt	nt	nt	nt
Cc1ccc(NC2=C(N3CCCCC3)C(=O)c3ccccc3C2=O)cc1	28*	12	-1	15	41*	29	17	16
C/C(=N\NC(=O)c1cc(-c2cccc([N+](=O)[O-])c2)n[nH]1)c1ccccc1O	136*	6	19	54*	26*	-5	14	150*	ARFGAP1 inh conf=152*
COc1ccc(C(=O)NCC2CCN(C(=O)C(=O)c3cc4ccccc4o3)CC2)cc1	-12	nt	nt	3	nt	nt	nt	nt
Cc1c(-c2ccccc2)nnn1-c1ccc(F)c(Cl)c1	0	nt	nt	7	nt	nt	nt	nt
Clc1cccc2sc(N3CCOCC3)nc12	3	20	2	18	30*	-18	7	nt
COc1cc(Cl)c(NC2=CC(=O)C(=O)c3ccccc32)c(OC)c1	2	15	6	28*	35*	13	29*	nt	ARFGAP1 inh conf=-1
Cc1ccc2oc(=O)c3cnn(CC(=O)N(CCC(C)C)Cc4ccco4)c3c2c1	-1	2	7	-8	0	15	nt	nt
O=C(CN1CCCc2ccccc21)N/N=C/c1c(O)ccc2ccccc12	9	13	12	-5	31*	22	14	nt
N#Cc1c(NC(=O)c2ccc(Br)o2)n(-c2ccccc2)c2nc3ccccc3nc12	42*	17	7	27*	65*	16	48*	20	ARFGAP1 inh conf=-1
C=CCCC(=O)N1C[C@H]2CCN(C)[C@H]2C[C@H]1c1ccccc1Br	-11	nt	nt	-9	nt	nt	nt	nt
Cc1cccc(NCc2cccc3ccccc23)n1	-6	4	4	6	-3	3	nt	nt
O=C(Nc1ccc(O)cc1)C1CC=CCC1 (stereo not drawn)	11	13	17	2	27*	26	12	nt
CC(=O)c1c(C)[nH]c(C(=O)Nc2ccc(Cl)c(S(=O)(=O)N3CCOCC3)c2)c1C	11	8	-3	4	28*	2	5	nt
CCc1ccc(S(=O)(=O)Nc2ccc(O)c3c(=O)cc(-c4ccccc4Cl)oc23)cc1	4	1	0	-1	10	-10	nt	nt
SMILES	ASAP1 inh	PAFAH1B2 inh	pPAFAH inh	ARFGAP1 inh	PAFAH1B3 FP inh	PAFAH2 FP inh	PAFAH1B3 conf FP	ASAP1 GAP conf	others
CCC1=NN2C(=N)/C(=C/c3cc(C)n(Cc4ccccc4)c3C)C(=O)N=C2S1	-3	15	18	-4	1	-6	nt	nt
CCC(=O)OCC(=O)Nc1ccc2c(c1)OCO2	-4	2	0	-2	4	9	nt	nt
CCCS(=O)(=O)c1c(S(=O)(=O)CCC)c2c(C(N)=O)cccn2c1C(=O)c1ccc(F)cc1	-15	3	0	0	8	0	nt	nt
O=C1CC2c3cc(Br)ccc3CCN2C(=O)CN1Cc1ccccc1 (stereo not drawn)	-5	nt	nt	3	nt	nt	nt	nt
C=CC(=O)Nc1ccc(Br)cc1	-8	4	1	-10	63*	-4	57*	nt
COc1ccc(CCNC(=O)COC(=O)c2sc(C)nc2C)cc1	3	1	8	-10	0	23	nt	nt
CC1OC(Nc2cccc3ccccc23)C(O)C(O)C1O (stereo not drawn)	26*	4	0	9	32*	14	9	4
CCCCn1c(N)c(N(CCC(C)C)C(=O)COC(=O)c2ccc([N+](=O)[O-])s2)c(=O)[nH]c1=O	-7	13	2	-15	30*	25	22	nt
N#Cc1cc2ccc(N3CCOCC3)cc2cc1C#N	30*	7	9	4	60*	18	15	6
COc1cc(C(=O)OCC2CC(c3ccccc3)=NO2)cc(OC)c1OC (stereo not drawn)	2	5	-6	17	3	-1	nt	nt
COCc1cc(N2CCN(C(=O)OC(C)(C)C)C[C@H]2C)ccc1N1CCN(Cc2ccccc2)[C@H](C)C1	-4	nt	nt	-13	nt	nt	nt	nt
CC(=O)SCCC(=O)Nc1ccccc1	-1	1	6	2	26*	-3	14	nt
O=C1C=C(Nc2cccnc2)c2ccccc2C1=O	26*	8	nt	-7	53*	8	27*	12
